# Measured values collected from several papers.
# Protocols differ between the studies behind these lines.
# Organism: Hepatitis C virus
# Effect on: viral replication
# Action: inhibitor
Compound,test,system,setting,EC50 [nM]
CCC(=O)Nc1cc(C(=O)Nc2ccc(CN3CCN(C)CC3)c(C(F)(F)F)c2)ccc1OC,qPCR,"Huh7.5, GETYPE2A",72 h,< 1500
O=C1OC[C@H]2OC(O)[C@H](O)[C@@H](O)[C@@H]2OC(=O)c2cc(O)c(O)c(O)c2-c2c(O)c(O)c3oc(=O)c4c(c(O)c(O)c5oc(=O)c2c3c54)-c2c1cc(O)c(O)c2O (mixture of isomers),,"Huh-7, GETYPE2A","48 h, replicon",> 150000
C=C1CC[C@H](O)C/C1=C/C=C1\CCC[C@]2(C)[C@@H]([C@H](C)/C=C/[C@H](C)C(C)C)CC[C@@H]12,luciferase,"BM4-5, GETYPE1B","72 h, replicon",12800
CC(C)(C)OC(=O)N[C@H]1CCCCC/C=C\[C@@H]2C[C@@]2(C(=O)NS(=O)(=O)C2CC2)NC(=O)[C@@H]2C[C@@H](OC(=O)N3Cc4cccc(F)c4C3)CN2C1=O,,"Huh-7, GETYPE1A GETYPE1B","96 h, replicon",0.57
C=C1/C(=C\C=C2/CCC[C@]3(C)[C@@H]([C@H](C)CCCC(C)(C)O)CC[C@@H]23)C[C@@H](O)C[C@@H]1O,luciferase,GETYPE2A,"72 h, replicon",5430
COC(=O)N[C@H](C(=O)N1CCC[C@H]1c1ncc(-c2ccc(-c3ccc(-c4cnc([C@@H]5CCCN5C(=O)[C@@H](NC(=O)OC)C(C)C)[nH]4)cc3)cc2)[nH]1)C(C)C,,GETYPE2A,replicon,0.103
O=c1oc2c(O)c(O)cc3c(=O)oc4c(O)c(O)cc1c4c23,,"Huh-7, GETYPE2A","48 h, replicon",~60000
CC(C)(CO)C(=O)SCCOP(=O)(NCc1ccccc1)OC[C@H]1O[C@@H](n2cnc3c(=O)[nH]c(N)nc32)[C@](C)(O)[C@@H]1O (mixture of isomers),,"Huh-7, GETYPE1",replicon,300
CN1CCN(C(c2ccccc2)c2ccc(Cl)cc2)CC1 (racemic),,"Huh-7.5.1, GETYPE2A","48 h, replicon",44
CCC(CC)COC(=O)[C@H](C)N[P@](=O)(OC[C@H]1O[C@@](C#N)(c2ccc3c(N)ncnn23)[C@H](O)[C@@H]1O)Oc1ccccc1,,"Huh7.5, GETYPE3 GETYPE3A",replicon,190
C[C@H](NC(=O)OCc1ccccc1)C(=O)Nc1ccc(C2S/C(=N\c3cccc(F)c3)N(Cc3ccco3)C2=O)cc1 (stereo partly drawn),,"Huh-7, GETYPE1B",replicon,570
COc1nc(N)nc2c1ncn2[C@@H]1O[C@H](COP(=O)(N[C@@H](C)C(=O)OCC(C)(C)C)Oc2cccc3ccccc23)[C@@H](O)[C@@]1(C)O (stereo partly drawn),,GETYPE1A,"96 h, replicon",1.4
